# Assay results as given in ChEMBL document CHEMBL1122061, “Use of a potential rabbit model for structure--behavioral activity studies of cannabinoids” (1982).
# Experiments:
# Assay type in all cases: functional
# Oryctolagus cuniculus [1] = assay: Number of rabbits convulsed at 0.5 mg/kg, iv out of 1 rabbit tested
# Procedure, shortened: (§1)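 Adult tetrahydrocannabinol-seizure susceptible (THC-SS) rabbits, 2–4 kg, dosed intravenously with cannabinoid in 10% polysorbate 80/90% physiological saline. Presence or absence of behavioral convulsion was recorded within 20 min. Animals were reused for several compounds or doses, with at least 7 days between trials and treatments given in random order. Every rabbit also received 0.05 mg/kg Δ9-THC at least once. Aim was four rabbits per dose.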
# Oryctolagus cuniculus [2] = assay: Number of rabbits convulsed at 4 mg/kg, iv out of 1 rabbit tested; procedure, shortened: as §1
# Oryctolagus cuniculus [3] = assay: Number of rabbits convulsed at 2 mg/kg, iv out of 2 rabbits tested; procedure, shortened: as §1
# Oryctolagus cuniculus [4] = assay: Number of rabbits convulsed at 1 mg/kg, iv out of 4 rabbits tested; procedure, shortened: as §1
# Oryctolagus cuniculus [5] = assay: Number of rabbits convulsed at 0.01 mg/kg, iv out of 4 rabbits tested; procedure, shortened: as §1
# Oryctolagus cuniculus [6] = assay: Number of rabbits convulsed at 1 mg/kg, iv out of 1 rabbits tested; procedure, shortened: as §1
# Oryctolagus cuniculus [7] = assay: Number of rabbits convulsed at 0.5 mg/kg, iv out of 1 rabbits tested; procedure, shortened: as §1
# Oryctolagus cuniculus [8] = assay: Number of rabbits convulsed at 0.05 mg/kg, iv out of 4 rabbits tested; procedure, shortened: as §1
# Oryctolagus cuniculus [9] = assay: Number of rabbits convulsed at 0.25 mg/kg, iv out of 1 rabbits tested; procedure, shortened: as §1
# Oryctolagus cuniculus [10] = assay: Number of rabbits convulsed at 0.5 mg/kg, iv out of 4 rabbits tested; procedure, shortened: as §1
# Oryctolagus cuniculus [11] = assay: Number of rabbits convulsed at 20 mg/kg, iv out of 3 rabbits tested; procedure, shortened: as §1
# Oryctolagus cuniculus [12] = assay: Number of rabbits convulsed at 0.9 mg/kg, iv out of 3 rabbits tested; procedure, shortened: as §1
# Oryctolagus cuniculus [13] = assay: Number of rabbits convulsed at 0.1 mg/kg, iv out of 4 rabbits tested; procedure, shortened: as §1
# Oryctolagus cuniculus [14] = assay: Number of rabbits convulsed at 0.005 mg/kg, iv out of 4 rabbits tested; procedure, shortened: as §1
# Oryctolagus cuniculus [15] = assay: Number of rabbits convulsed at 0.5 mg/kg, iv out of 3 rabbits tested; procedure, shortened: as §1
# Oryctolagus cuniculus [16] = assay: Number of rabbits convulsed at 0.9 mg/kg, iv out of 4 rabbits tested; procedure, shortened: as §1
# Oryctolagus cuniculus [17] = assay: Number of rabbits convulsed at 0.1 mg/kg, iv out of 2 rabbits tested; procedure, shortened: as §1
# Oryctolagus cuniculus [18] = assay: Number of rabbits convulsed at 0.1 mg/kg, iv out of 1 rabbits tested; procedure, shortened: as §1
# Oryctolagus cuniculus [19] = assay: Number of rabbits convulsed at 0.9 mg/kg, iv out of 1 rabbits tested; procedure, shortened: as §1
# Oryctolagus cuniculus [20] = assay: Number of rabbits convulsed at 20 mg/kg, iv out of 2 rabbits tested; procedure, shortened: as §1
# Oryctolagus cuniculus [21] = assay: Number of rabbits convulsed at 1 mg/kg, iv out of 3 rabbits tested; procedure, shortened: as §1
# Oryctolagus cuniculus [22] = assay: Number of rabbits convulsed at 5 mg/kg, iv out of 1 rabbit tested; procedure, shortened: as §1
# Oryctolagus cuniculus [23] = assay: Number of rabbits convulsed at 10 mg/kg, iv out of 1 rabbit tested; procedure, shortened: as §1
# Oryctolagus cuniculus [24] = assay: Number of rabbits convulsed at 0.05 mg/kg, iv out of 3 rabbits tested; procedure, shortened: as §1
# Oryctolagus cuniculus [25] = assay: Number of rabbits convulsed at 5 mg/kg, iv out of 1 rabbits tested; procedure, shortened: as §1
# Oryctolagus cuniculus [26] = assay: Number of rabbits convulsed at 10 mg/kg, iv out of 1 rabbits tested; procedure, shortened: as §1
# Oryctolagus cuniculus [27] = assay: Number of rabbits convulsed at 0.25 mg/kg, iv out of 5 rabbits tested; procedure, shortened: as §1
# Oryctolagus cuniculus [28] = assay: Number of rabbits convulsed at 5 mg/kg, iv out of 4 rabbits tested; procedure, shortened: as §1
# Oryctolagus cuniculus [29] = assay: Number of rabbits convulsed at 20 mg/kg, iv out of 1 rabbits tested; procedure, shortened: as §1
# Oryctolagus cuniculus [30] = assay: Number of rabbits convulsed at 0.5 mg/kg, iv out of 7 rabbits tested; procedure, shortened: as §1
# Oryctolagus cuniculus [31] = assay: Number of rabbits convulsed at 0.05 mg/kg, iv out of 2 rabbits tested; procedure, shortened: as §1
# Oryctolagus cuniculus [32] = assay: Number of rabbits convulsed at 8 mg/kg, iv out of 2 rabbits tested; procedure, shortened: as §1
# Oryctolagus cuniculus [33] = assay: Number of rabbits convulsed at 20 mg/kg, iv out of 4 rabbits tested; procedure, shortened: as §1
# Oryctolagus cuniculus [34] = assay: Number of rabbits convulsed at 15 mg/kg, iv out of 1 rabbit tested; procedure, shortened: as §1
# Oryctolagus cuniculus [35] = assay: Number of rabbits convulsed at 8 mg/kg, iv out of 1 rabbit tested; procedure, shortened: as §1
# Oryctolagus cuniculus [36] = assay: Number of rabbits convulsed at 20 mg/kg, iv out of 6 rabbits tested; procedure, shortened: as §1
# Oryctolagus cuniculus [37] = assay: Number of rabbits convulsed at 15 mg/kg, iv out of 7 rabbits tested; procedure, shortened: as §1
# Oryctolagus cuniculus [38] = assay: Number of rabbits convulsed at 10 mg/kg, iv out of 6 rabbits tested; procedure, shortened: as §1
# Oryctolagus cuniculus [39] = assay: Number of rabbits convulsed at 15 mg/kg, iv out of 10 rabbits tested; procedure, shortened: as §1
# Oryctolagus cuniculus [40] = assay: Number of rabbits convulsed at 0.1 mg/kg, iv out of 10 rabbits tested; procedure, shortened: as §1
# Oryctolagus cuniculus [41] = assay: Number of rabbits convulsed at 0.05 mg/kg, iv out of 14 rabbits tested; procedure, shortened: as §1
# Oryctolagus cuniculus [42] = assay: Number of rabbits convulsed at 0.9 mg/kg, iv out of 9 rabbits tested; procedure, shortened: as §1
# Oryctolagus cuniculus [43] = assay: Number of rabbits convulsed at 0.5 mg/kg, iv out of 20 rabbits tested; procedure, shortened: as §1
structure (smiles),measurement,setting,value
CCCCCc1cc(O)c2c(c1)OC(C)(C)c1ccc(CO)cc1-2,No. of rabbits convulsed,Oryctolagus cuniculus [1],0
same,No. of rabbits convulsed,Oryctolagus cuniculus [2],1
same,No. of rabbits convulsed,Oryctolagus cuniculus [3],2
same,No. of rabbits convulsed,Oryctolagus cuniculus [4],1
CCCCCc1cc(O)c2c(c1)OC(C)(C)[C@@H]1CC=C(CO)CC21 (some centres not stated),No. of rabbits convulsed,Oryctolagus cuniculus [5],2
same,No. of rabbits convulsed,Oryctolagus cuniculus [6],1
same,No. of rabbits convulsed,Oryctolagus cuniculus [7],1
same,No. of rabbits convulsed,Oryctolagus cuniculus [8],4
same,No. of rabbits convulsed,Oryctolagus cuniculus [9],1
CCCCCc1cc(O)c2c(c1)OC(C)(C)[C@@H]1C[C@H](O)C(C)=CC21 (some centres not stated),No. of rabbits convulsed,Oryctolagus cuniculus [5],2
same,No. of rabbits convulsed,Oryctolagus cuniculus [8],4
CCCCCc1cc(O)c2c(c1)OC(C)(C)[C@@H]1CC=C(C=O)CC21 (some centres not stated),No. of rabbits convulsed,Oryctolagus cuniculus [5],0
same,No. of rabbits convulsed,Oryctolagus cuniculus [10],4
same,No. of rabbits convulsed,Oryctolagus cuniculus [8],4
CCCCCc1cc(O)c2c(c1)OC(C)(C)C1=C2CCCC1,No. of rabbits convulsed,Oryctolagus cuniculus [11],1
same,No. of rabbits convulsed,Oryctolagus cuniculus [12],0
CCCCCCC(C)(C)c1cc(O)c2c(c1)OC(C)(C)[C@@H]1CCC(=O)CC21 (some centres not stated),No. of rabbits convulsed,Oryctolagus cuniculus [5],4
same,No. of rabbits convulsed,Oryctolagus cuniculus [13],4
same,No. of rabbits convulsed,Oryctolagus cuniculus [14],3
CCCCCc1cc(O)c2c(c1)OC(C)(C)C1=C2CC(C)CC1 (configuration not stated),No. of rabbits convulsed,Oryctolagus cuniculus [15],2
same,No. of rabbits convulsed,Oryctolagus cuniculus [16],4
same,No. of rabbits convulsed,Oryctolagus cuniculus [17],0
CCCCCc1cc(O)c2c(c1)OC(C)(C)[C@@H]1C[C@@H](O)C(C)=CC21 (some centres not stated),No. of rabbits convulsed,Oryctolagus cuniculus [18],0
same,No. of rabbits convulsed,Oryctolagus cuniculus [19],0
same,No. of rabbits convulsed,Oryctolagus cuniculus [20],0
CCCCCc1cc(O)c2c(c1)OC(C)(C)[C@@H]1CC=C(C(=O)O)CC21 (some centres not stated),No. of rabbits convulsed,Oryctolagus cuniculus [21],0
same,No. of rabbits convulsed,Oryctolagus cuniculus [20],2
same,No. of rabbits convulsed,Oryctolagus cuniculus [22],0
same,No. of rabbits convulsed,Oryctolagus cuniculus [23],0
CCCCCC(C)C(C)c1cc(O)c2c(c1)OC(C)(C)[C@@H]1CC=C(C)CC21 (some centres not stated),No. of rabbits convulsed,Oryctolagus cuniculus [5],3
same,No. of rabbits convulsed,Oryctolagus cuniculus [24],3
CCCCCc1cc(O)c2c(c1)OC(C)(C)[C@@H]1CCC(C)CC21 (some centres not stated),No. of rabbits convulsed,Oryctolagus cuniculus [18],1
same,No. of rabbits convulsed,Oryctolagus cuniculus [25],1
same,No. of rabbits convulsed,Oryctolagus cuniculus [21],3
same,No. of rabbits convulsed,Oryctolagus cuniculus [7],1
same,No. of rabbits convulsed,Oryctolagus cuniculus [8],2
CCCCC(O)c1cc(O)c2c(c1)OC(C)(C)c1ccc(C)cc1-2 (configuration not stated),No. of rabbits convulsed,Oryctolagus cuniculus [25],0
same,No. of rabbits convulsed,Oryctolagus cuniculus [26],0
CC1=CC2c3c(O)cc(CCCCCO)cc3OC(C)(C)[C@@H]2CC1 (some centres not stated),No. of rabbits convulsed,Oryctolagus cuniculus [13],4
same,No. of rabbits convulsed,Oryctolagus cuniculus [8],2
CCCCCc1cc(O)c2c(c1)OC(C)(C)[C@@H]1CCC(CO)=CC21 (some centres not stated),No. of rabbits convulsed,Oryctolagus cuniculus [5],3
same,No. of rabbits convulsed,Oryctolagus cuniculus [13],4
same,No. of rabbits convulsed,Oryctolagus cuniculus [27],5
same,No. of rabbits convulsed,Oryctolagus cuniculus [8],4
"CCCCCc1cc(O)c2c(c1)OC(C)(C)[C@@H]1CC=C(C)CC21 (single isomer, unassigned; (+))",No. of rabbits convulsed,Oryctolagus cuniculus [28],2
same,No. of rabbits convulsed,Oryctolagus cuniculus [29],1
"CCCCCc1cc(O)c2c(c1)OC(C)(C)[C@@H]1CC=C(C)CC21 (single isomer, unassigned; (-))",No. of rabbits convulsed,Oryctolagus cuniculus [13],4
same,No. of rabbits convulsed,Oryctolagus cuniculus [30],7
same,No. of rabbits convulsed,Oryctolagus cuniculus [8],2
"CC(=O)Oc1cc(OC(C)CCCc2ccccc2)cc2c1[C@@H]1C[C@H](O)CC[C@H]1[C@H](C)N2 (single isomer, unassigned; (-)) [NANTRADOL]",No. of rabbits convulsed,Oryctolagus cuniculus [31],2
same,No. of rabbits convulsed,Oryctolagus cuniculus [8],3
CCCCCc1cc(O)c2c(c1)OC(C)(CCC=C(C)C)C=C2 (configuration not stated) [CANNABICHROMENE],No. of rabbits convulsed,Oryctolagus cuniculus [32],0
same,No. of rabbits convulsed,Oryctolagus cuniculus [33],1
same,No. of rabbits convulsed,Oryctolagus cuniculus [34],0
CCCCCc1cc(O)c2c(c1)OC1(C)CCC3C1C2C3(C)C (configuration not stated) [CANNABICYCLOL],No. of rabbits convulsed,Oryctolagus cuniculus [35],0
same,No. of rabbits convulsed,Oryctolagus cuniculus [20],0
C=C(C)[C@@H]1CCC(C)=C[C@H]1c1c(O)cc(CCCCC)cc1O [CANNABIDIOL],No. of rabbits convulsed,Oryctolagus cuniculus [36],0
same,No. of rabbits convulsed,Oryctolagus cuniculus [37],0
CCCCCc1cc(O)c2c(c1)OC(C)(C)c1ccc(C)cc1-2 [CANNABINOL],No. of rabbits convulsed,Oryctolagus cuniculus [38],4
same,No. of rabbits convulsed,Oryctolagus cuniculus [39],10
CCCCCc1cc(O)c2c(c1)OC(C)(C)[C@@H]1CCC(C)=C[C@@H]21 [DRONABINOL],No. of rabbits convulsed,Oryctolagus cuniculus [40],10
same,No. of rabbits convulsed,Oryctolagus cuniculus [5],0
same,No. of rabbits convulsed,Oryctolagus cuniculus [41],14
same,No. of rabbits convulsed,Oryctolagus cuniculus [42],9
same,No. of rabbits convulsed,Oryctolagus cuniculus [43],20
same,No. of rabbits convulsed,Oryctolagus cuniculus [26],1
CCCCCc1cc(O)cc(O)c1 [WHILE OLIVETOL],No. of rabbits convulsed,Oryctolagus cuniculus [33],0
